Results from different studies.
Target: Serine/threonine-protein kinase 10 (STK10, Homo sapiens, UniProt O94804)

`CCN1CCN(Cc2ccc(NC(=O)c3ccc(C)c(/C=C/c4cnc5[nH]ccc5c4OC)c3)cc2C(F)(F)F)CC1` gave an inhibition of -39.1% (target engagement in cells, inhibitor, chemoproteomics; A-375; 50 nM).
With `C[C@@H](c1cccc(C#N)c1)n1cc(Cl)cc(C(N)=O)c1=N` the remaining binding was 86% (cell-free assay, competition with immobilised ligand; 1 µM).
`CNC(=O)c1cc2c(Oc3ccc(NC(=O)C4(C(=O)Nc5ccc(F)cc5)CC4)cc3)ccnc2cc1OC` has an inhibition of 75% (enzyme activity, inhibitor, radiometric; 1 µM).
With `CN([C@@H]1CCc2c(CC(=O)O)c3ccccc3n2C1)S(=O)(=O)c1ccc(F)cc1` the remaining binding was 100% (cell-free assay, competition with immobilised ligand; 1 µM).
`CC/C(=N\NC(=O)NCc1cccc(O)c1)c1ccc(O)c(C)c1O` has an inhibition of 1% (enzyme activity, inhibitor; 0.1 µM).
For `Nc1nc(Nc2ccc(S(N)(=O)=O)cc2)nn1C(=O)c1c(F)cccc1F`, the remaining signal was 17% (cell-free assay; 0.5 µM).
`COc1cc(Cl)c(C(=O)N[C@@H](CN[C@H]2CC[C@@H](N)CC2)Cc2ccc(C#N)cc2)cc1-c1ccc(CN[C@H](C)c2ccc(C)cc2)o1` gave a remaining activity of 110% (enzyme activity, inhibitor; 1 µM).
`COc1cc2c(N3CCN(C(=O)Nc4ccc(OC(C)C)cc4)CC3)ncnc2cc1OCCCN1CCCCC1` has a remaining signal of 95% (cell-free assay; 0.5 µM).
For `Cc1cc(NC(=O)c2cccc3cc(-c4cccc5[nH]nc(N)c45)ccc23)ccc1F`, the activity vs control was 97% (enzyme activity, inhibitor; 0.1 µM).
With `CCOCCn1cc(C(=O)Nc2ccc(-n3nc(-c4cccnc4)cc3C(F)(F)F)cn2)ccc1=O` the remaining binding was 100% (cell-free assay, competition with immobilised ligand; 1 µM).
For `CCN(CC)CCNC(=O)c1c(C)[nH]c(/C=C2\C(=O)Nc3ccc(F)cc32)c1C`, the inhibition was 37% (enzyme activity, inhibitor; 0.3 µM).
The remaining signal of `N#CCCc1ccc2c(c1)-c1[nH]c3ccc([N+](=O)[O-])cc3c1CC(=O)N2` is reported as 74.1% (cell-free assay; 0.5 µM).
For `Cn1nc(C(F)(F)F)cc1-c1cnc(N2CCc3cc(S(=O)(=O)Nc4c(F)cc(Cl)cc4F)cc(N4CCCC4=O)c32)nc1`, the remaining binding was 94% (cell-free assay, competition with immobilised ligand; 1 µM).
For `Cc1ccc(NC(=O)c2ccc(C)c(C(F)(F)F)c2)cc1C#Cc1nn(C2CCC(O)CC2)c2ncnc(N)c12` (centres unmarked), the remaining signal was 16% (cell-free assay; 10 µM).
The remaining binding of `Cc1cnn2ncc(-c3ccnc(N(C)C)n3)c2c1` is reported as 100% (binding; 1 µM).
`FC(F)(F)c1ccc2c(c1)nc(-c1cccnc1)n2C1CC1` gave a remaining binding of 100% (cell-free assay, competition with immobilised ligand; 1 µM).
The remaining activity of `Cc1ccc(C(=O)Nc2ccc(CN3CCN(C)CC3)c(C(F)(F)F)c2)cc1C#Cc1cnc2cccnn12` is reported as 0.05% (enzyme activity, inhibitor; 23.5 nM).
For `CCN1CCN(Cc2ccc(NC(=O)c3ccc(C)c(Oc4ccnc5[nH]ccc45)c3)cc2C(F)(F)F)CC1`, the inhibition was -177% (target engagement in cells, inhibitor, chemoproteomics; A-375; 0.5 µM).
For `Cc1noc([C@H]2C[C@@H](c3ccc(C(F)(F)F)cc3)CN(C(=O)N3CCS(=O)(=O)C3)C2)n1`, the remaining binding was 100% (cell-free assay, competition with immobilised ligand; 1 µM).
With `CNC(=O)c1cc(Oc2ccc(NC(=O)Nc3ccc(Cl)c(C(F)(F)F)c3)cc2)ccn1` the inhibition was 88% (enzyme activity, inhibitor; 10 µM).
The remaining binding of `c1ccc(N2CCN(Cc3nc4ccccc4[nH]3)CC2)nc1` is reported as 100% (binding, competition with immobilised ligand; 1 µM).
`O=C1NC(=O)c2cc(Nc3ccc(F)cc3)c(Nc3ccc(F)cc3)cc21` has a remaining signal of 79.2% (cell-free assay; 0.5 µM).
The remaining activity of `O=C(Nc1cnn(-c2csc(C(=O)NC3COC3)c2)c1)Nc1c(F)cccc1Cl` is reported as 89% (enzyme activity, inhibitor; 5 µM).
